# Results as given in ChEMBL document CHEMBL1132723, “Potent 1,3-disubstituted-9H-pyrido[3,4-b]indoles as new lead compounds in antifilarial chemotherapy” (1999).
# Several values for one entry are separate records, joined by “and”; a condition that tells them apart may be missing. Equal entries are not always repeated.
# Legend:
# [1] = tested on: Acanthocheilonema viteae; test: In vivo anti-filarial (microfilaricidal) activity at an ip dose of 50 mg/kg (for 5 days) against A. viteae in Mastomys coucha.; format: functional; conditions: route intraperitoneal
# Outline: (§1)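 Acanthocheilonema viteae infection in Mastomys coucha; compounds given as fine suspensions in 1% Tween 80 for 5 consecutive days, 50 mg/kg ip and/or 200 mg/kg orally. Micro- and macrofilaricidal action and sterilisation of surviving female worms were scored. Two to three animals per dose level, with at least two replicate experiments.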
# [2] = tested on: Acanthocheilonema viteae; test: In vivo anti-filarial (macrofilaricidal) activity at an ip dose of 50 mg/kg (for 5 days) against A. viteae in Mastomys coucha.; format: functional; conditions: route intraperitoneal
# Outline: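 Infected *Mastomys coucha* were dosed for 5 consecutive days, either 50 mg/kg ip or 200 mg/kg orally. Compounds were given as fine suspensions in 1% Tween 80. Each dose level used two to three animals, with at least two replicates to confirm activity. Micro- and macrofilaricidal action was scored by the cited earlier method.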
# [3] = tested on: Acanthocheilonema viteae; test: Antifilarial activity as percent of surviving A. viteae in Mastomys coucha sterlized after an intraperitoneal dose of 50 mg/kg (for 5 days).; format: functional; outline: as §1
# [4] = tested on: Mus musculus; test: Antifilarial activity evaluated as percent of surviving Brugia malayi that were sterlized after an ip dose of 50 mg/kg (for 5 days); format: functional; conditions: route intraperitoneal
# Outline: (§2)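 Male Mastomys, 6 weeks old, each inoculated with 50 infective Brugia malayi larvae recovered from infected Aedes aegypti. Screening followed the A. viteae protocol, with a 1% Tween 80 suspension for 5 days at 50 mg/kg ip or 250 mg/kg orally. Micro- and macrofilaricidal action and sterilisation of surviving females were scored. Two to three animals per dose.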
# [5] = tested on: Mus musculus; test: In vivo anti-filarial (maf-macrofilaricidal) activity at an ip dose of 50 mg/kg (for 5 days) against Brugia malayi; format: functional; conditions: route intraperitoneal
# Outline: (§3)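 Male *Mastomys* infected at 6 weeks old with *B. malayi* larvae were dosed for 5 days, 50 mg/kg ip or 250 mg/kg orally, as a 1% Tween 80 suspension. Screening followed the *A. viteae* scheme. Micro- and macrofilaricidal action and sterilization of surviving female worms were scored. Each dose used two to three animals, with at least duplicate confirmation.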
# [6] = tested on: Acanthocheilonema viteae; test: In vivo anti-filarial (mif-macrofilaricidal) activity at an oral dose of 200 mg/kg (for 5 days) against A. viteae in Mastomys coucha
# [7] = tested on: Mus musculus; test: In vivo anti-filarial (maf-macrofilaricidal) activity at an po dose of 250 mg/kg (for 5 days) against Brugia malayi; format: functional; outline: as §3
# [8] = tested on: Mus musculus; test: In vivo anti-filarial (mif-microfilaricidal) activity at an ip dose of 50 mg/kg (for 5 days) against Brugia malayi; format: functional; conditions: route intraperitoneal; outline: as §3
# [9] = tested on: Mus musculus; test: In vivo anti-filarial (mif-microfilaricidal) activity at an po dose of 250 mg/kg (for 5 days) against Brugia malayi; format: functional; outline: as §2
# [10] = tested on: Acanthocheilonema viteae; test: In vivo anti-filarial (mif-microfilaricidal) activity at an ip dose of 200 mg/kg (for 5 days) against A. viteae in Mastomys coucha
# [11] = tested on: Rattus norvegicus; test: Antifilarial activity evaluated as percent of surviving Litomosoides carinii in cotton rats that were sterlized after an ip dose of 30 mg/kg (for 5 days); format: functional; conditions: route intraperitoneal
# Outline: (§4)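 Cotton rats (Sigmodon hispidus), 6 weeks old, infected with Litomosoides carinii through the mite vector Liponyssus bacoti. Animals with ≥250 microfilariae/5 mm blood were used. Dosed 30 mg/kg ip for 5 consecutive days as a 1% Tween 80 suspension. Blood microfilariae were checked before treatment and weekly until day 42, when animals were killed and adult male and female worms examined.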
# [12] = tested on: Rattus norvegicus; test: (§5) In vivo anti-filarial (maf-macrofilaricidal) activity at an ip dose of 30 mg/kg (for 5 days) against Litomosoides carinii in cotton rats; format: functional; conditions: route intraperitoneal
# Outline: (§6)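 They received 30 mg/kg ip for 5 consecutive days as a 1% Tween 80 suspension. Blood microfilariae were counted before treatment and then weekly until day 42. Animals were then killed and adult worm condition scored.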
# [13] = tested on: Rattus norvegicus; test: In vivo anti-filarial (mif-microfilaricidal) activity at an ip dose of 30 mg/kg (for 5 days) against Litomosoides carinii in cotton rats; format: functional; conditions: route intraperitoneal; outline: as §6
# [14] = tested on: Rattus norvegicus; test: In vivo anti-filarial (mif-microfilaricidal) activity at an ip dose of 75 mg/kg (for 5 days) against Litomosoides carinii in cotton rats; format: functional; conditions: route intraperitoneal
# [15] = tested on: Mus musculus; test: In vivo anti-filarial (mif-microfilaricidal) activity at an ip dose of 100 mg/kg (for 5 days) against Brugia malayi; format: functional; conditions: route intraperitoneal
# [16] = tested on: Rattus norvegicus; test: as §5; format: functional; conditions: route intraperitoneal; outline: as §4; remark: listed apart in the source
# [17] = tested on: Mus musculus; test: In vivo anti-filarial (maf-macrofilaricidal) activity at an ip dose of 100 mg/kg (for 5 days) against Brugia malayi; format: functional; conditions: route intraperitoneal
# [18] = tested on: Acanthocheilonema viteae; test: In vivo anti-filarial (maf-macrofilaricidal) activity at an oral dose of 200 mg/kg (for 5 days) against A. viteae in Mastomys coucha
# [19] = tested on: Mus musculus; test: In vivo anti-filarial (mif-microfilaricidal) activity at an oral dose of 200 mg/kg (for 5 days) against A. viteae in Mastomys coucha; format: functional; outline: as §1
Compound,Activity [1] [%],Activity [2] [%],Activity [3] [%],further results
COC(=O)c1cc2c([nH]c3ccccc32)c(-c2ccccc2Cl)n1,0,94,–,–
NNC(=O)c1cc2c([nH]c3ccccc32)c(-c2ccsc2)n1,91,0,–,–
COC(=O)C1Cc2c([nH]c3ccccc23)C(c2ccc(Cl)cc2)N1 (stereo not given),94,39,100,–
COC(=O)c1cc2c([nH]c3ccccc32)c(-c2ccsc2)n1,0,60,–,–
COC(=O)C1Cc2c([nH]c3ccccc23)C(c2ccc(F)cc2)N1 (stereo not given),0,25,–,–
OCc1cc2c([nH]c3ccccc32)c(-c2ccc(F)cc2)n1,0,75,–,–
COC(=O)c1cc2c([nH]c3ccccc32)c(-c2ccc(C)cc2)n1,0,100,–,–
NC(=O)c1cc2c([nH]c3ccccc32)c(-c2cccc(Br)c2)n1,0,69,–,–
NC(=O)c1cc2c([nH]c3ccccc32)c(-c2ccsc2)n1,0,89,–,–
OCc1cc2c([nH]c3ccccc32)c(-c2ccc(Cl)cc2)n1,76,56,75,Activity [4]: 85%; Activity [5]: 62%; Activity [6]: 94%; Activity [7]: 56% and 69%; Activity [8]: 0%; Activity [9]: 0%; Activity [10]: 0%; Activity [11]: 0%; Activity [12]: 95%; Activity [13]: 29%
NC(=O)c1cc2c([nH]c3ccccc32)c(-c2ccccc2Cl)n1,44,86,100,–
Cc1ccc(-c2[nH]c(CO)cc3c4ccccc4nc2-3)cc1,0,0,40,–
COC(=O)c1cc2c([nH]c3ccccc32)c(-c2ccc(F)cc2)n1,0,56,67,–
CCN(CC)C(=O)N1CCN(C)CC1.O=C(O)CC(O)(CC(=O)O)C(=O)O [DIETHYLCARBAMAZINE CITRATE],90,0,–,Activity [14]: 90%; Activity [15]: 90%; Activity [16]: 0%; Activity [17]: 0%
COC(=O)C1Cc2c([nH]c3ccccc23)C(c2ccc(C)cc2)N1 (stereo not given),0,90,–,–
NC(=O)c1cc2c([nH]c3ccccc32)c(-c2ccc(Cl)cc2)n1,0,0,60,–
COC(=O)C1Cc2c([nH]c3ccccc23)C(c2cccc(Br)c2)N1 (stereo not given),90,0,–,–
COC(=O)c1cc2c([nH]c3ccccc32)c(-c2cccc(Cl)c2)n1,0,81,–,–
NC(=O)c1cc2c([nH]c3ccccc32)c(-c2cccs2)n1,93,0,–,–
COC(=O)C1Cc2c([nH]c3ccccc23)C(c2cccc(Cl)c2)N1 (stereo not given),0,50,–,–
COC(=O)c1cc2c([nH]c3ccccc32)c(-c2cccs2)n1,62,45,0,–
COC(=O)C1Cc2c([nH]c3ccccc23)C(c2ccsc2)N1 (stereo not given),0,57,–,–
COC(=O)C1Cc2c([nH]c3ccccc23)C(c2ccccc2Cl)N1 (stereo not given),0,93,–,Activity [18]: 0%; Activity [19]: 0%; Activity [11]: 88%; Activity [16]: 20%; Activity [13]: 0%
COC(=O)c1cc2c([nH]c3ccccc32)c(-c2cccc(Br)c2)n1,0,84,100,–
COC(=O)c1cc2c([nH]c3ccccc32)c(-c2ccccc2F)n1,0,44,–,–
NC(=O)c1cc2c([nH]c3ccccc32)c(-c2cccc(Cl)c2)n1,84,0,50,–
